Reference: the EternaBench riboswitch data

System: MS2 coat protein
Assay: apparent Kd, MS2 coat protein; higher = weaker binding; RNA-MaP array; FMN 200 µM where present
How it was run: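 SNAP-549-labelled MS2 coat protein, doubled from 0.7 or 1.5 nM to 3 µM, was titrated over designs transcribed by stalled E. coli RNA polymerase on Illumina sequencing-chip clusters. Titrations were run without and then with constant ligand in 100 mM Tris-HCl pH 7.5, 80 mM KCl, 4 mM MgCl2, BSA, DTT, yeast tRNA and Tween-20. The apparent Kd is the median of filtered per-cluster fits to green signal normalised to red-channel RNA signal and control-cluster median Fmax.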

[1] = designed as: ON switch for flavin mononucleotide, no ligand
[2] = ligand present: flavin mononucleotide, designed as: ON switch for flavin mononucleotide
[3] = designed as: OFF switch for flavin mononucleotide, no ligand
[4] = ligand present: flavin mononucleotide, designed as: OFF switch for flavin mononucleotide

Sequence	apparent Kd [1] [nM]	apparent Kd [2] [nM]	apparent Kd [3] [nM]	apparent Kd [4] [nM]
CGUAAGAUGCAGAAGGUGUUAGCUAGAGCUACGACAUGAGGAUCACCCAUGUACUAGAAACAGUACAAGGAUAUGCAUCUUACU	18.4	6.25	–	–
AUGUGGUUCCCGGCCGUCGUGUACGAGGAUAUCCUCGAACAUGAGGAUCACCCAUGUAACGUUGUGGAGAAGGCGUACGCUCGG	31.3	5.48	–	–
UGAAAUCAUGUAGGAUAUGCAUGGCGAAGCUACGCAGAAGGACAUGAGGAUCACCCAUGUGCUAGCUACCGAGUUCGGUGGCAA	–	–	103	215
AGUGUGUGGCAGGAUAUGCGAUUUGUCGGUGAAGCAGAAGGGUCUACAUGAGGAUCACCCAUGUGUGCGGUUGA	–	–	141	381
GGAGCACGCACAGGAUAUCCGGCGGCGCUCGUCGGAGAAGGGUGACAUGAGGAUCACCCAUGUACGUGCAACUCAGUUUGAGUG	95.6	40.4	–	–
GCGUAUUAGGUGUAGCUAGACAUUCAAGAAGGGUGAAGAACAUGAGGAUCACCCAUGUAGUUUUUACAGGAUAUUGAUAUACGC	356	20.4	–	–
AAAAAGGUAGGAUAUACGAAAAAAAAGGGUAGAAAAAAAACACAUGAGGAUCACCCAUGUAGAAGGACCAAAAA	–	–	27.4	63
UGACGGAGCUGAGGAUAUACAUGAGGAUCACCCAUGUAAGAUCUCCAGGAAACUGGAGAUCAAAAGUAGAAGGCAGCUCCGUCA	–	–	15.4	23.4
AUGGACGCAGGAUAUACAUGAGGAUCACCCAUGUUAGGGUUAAGAGAAGGAAGGGAGAGUAGAAGGGCGAGAGU	–	–	118	89.3
GGUUGUCAUAGUCAUCCUUAACGUACAUGAGGAUCACCCAUGUAGGAUAUGCUACUCAAAGAGUAGCAGAAGGGCGUGUGUCUU	–	–	31	35.5
CCGCCCUGAGGAUAUCCACCCUCAUACAUGAGGAUCACCCAUGUUCACCCUUGGGUUCCCGGAGAAGGCAGUUUUC	–	–	306	521
ACAGAUGCUGACAUGAGGAUCACCCAUGUUAGAUUGUUAUGUCAGGAUAUUAUCUGGCAACCAGAUGAGAAGGGACCAUCUGUG	16.5	7.33	–	–
AGUGUCAUCGAGAAGGCCUCAACAUGAGGAUCACCCAUGUUGCAAAAUGGGAGGAUAUCGCGAAAACAGCUACGUUUCGUAGCA	40.8	8.79	–	–
UCCCGGGUGCAGAAGGGAUAGGCCUAUUUUCGUGGUAUCCAAACCUAACAUGAGGAUCACCCAUGUCAGGAUAUGCCCACGGGA	–	–	4.87	5.29
UUAUCUCAUGAGAAGGACAUGAGGAUCACCCAUGUAGGAUAUCAUGGGUCAGAGGAAUUGAAUCUUCGGAUUCAAUUACUCUUC	72	12.2	–	–
CGUACUCAAGUGAGGAUAUUGUCUCGGAUACGAAACAAGAAGGCACAUGAGGAUCACCCAUGUAGAGAGUACGA	–	–	16.2	14.3
GCUAUUACAGGAUAUCGUUGUUAUAACAUGAGGAUCACCCAUGUUCGGCUCGUGAUCCAGCGAGAAGGGUGGACGC	–	–	71.7	73
AACUGACAUGAGGAUCACCCAUGUCAGGAUAUGAUAUGUAAAAAAUAAAAAAUACUUAUCAGAAGGGACAUGGA	–	–	22.7	41.3
AGUGUCAUCGAGAAGGCCUCGACAUGAGGAUCACCCAUGUUGUAACAUGGGAGGAUAUCGAUGAUACAGCUACGUUUCGUAGCA	767	394	–	–
GGUGCGUUUGUGAGGAUAUGCUGGUCCUUGGAUCAGCAGAAGGCACAUGAGGAUCACCCAUGUGGUGUCGUACC	–	–	447	47.3
GGAUGAGAAACUCAUCCAAAUCGAACAUGAGGAUCACCCAUGUAGGAUAUGCUACUCAAAGAGUAGCAGAAGGACAUGUGCUUU	–	–	35	232
ACUAGAUGAGGAUAUGCACAUUUUAGUGUUCCUCUAGAUUAACAUGAGGAUCACCCAUGUAGAAGGCGUCAUUA	–	–	68	76.6
GUAGCAUAAUCAGGAUAUUCAGCGAAUAGAUUGACAUGAGGAUCACCCAUGUGGCGAAAGCCUCGGGAGAAGGGAUAAUGCUAC	399	76.8	–	–
AUCAGCUCGUCAGGAUAUAUGUCACUGCUUCGGCAGUGUGGUAAGAUUACAUGAGGAUCACCCAUGUAGAAGGGACGAGCUGAU	–	–	6.12	6.9
CUGGGAUAGUGGGAUAGGGUUGCCAGAAGGGUCUACAUGAGGAUCACCCAUGUGGGUCCGAGUGGACAGGAUAUGGCGUCCGUA	–	–	12.6	45.3
GGAUAGGACAGAGGAUAUACGUGCUAGAGAUACUAGCAAAAUUACCUCACAUGAGGAUCACCCAUGUAGAAGGCUGUCCUAUCG	–	–	5.29	60.6
CUUAGACAUGAGGAUCACCCAUGUCAGGAUAUCGUCUACCUGUGGAAACACAGGUAGACGAGAAGGGAUGUGUU	–	–	51.6	41.4
